Common to all, as to assay type: functional
The nature of assay [1]: DPPH radical scavenging activity at 100 uM. On the technique in general: The DPPH test is a chemical assay of radical scavenging.
Assay [2] is described as follows: DPPH radical scavenging activity at 10 uM.
Assay [3] is described as follows: DPPH radical scavenging activity at 200 uM.
The nature of assay [4]: DPPH radical scavenging activity at 50 uM.
Assay [5] deals with BV-2. The assay can be described thus: Inhibition of NO production in LPS-induced mouse BV2 microglia cells at 10 uM. In a few lines:
(§1)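 BV-2 microglia were exposed to LPS (1 µg/mL) alone or with compound at 10 or 20 µM for 24 h at 37 °C. Nitrite was then measured in medium sampled at the end of incubation. Data are mean ± SE of three independent experiments, each run in triplicate.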

Assay [6] is described as follows: Neuroprotective effect against glutamate-induced toxicity in ICR mouse cultured cortical neurons assessed as cell viability at 10 uM. The conditions noted are these: Cortical neurone, read-out: Activity. A digest of the protocol: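 Cultured cortical neurons were co-treated with 60 µM glutamate and compound for 24 h at 37 °C. WST-1 was then added at 1:10 in the conditioned medium for 2 h at 37 °C. Formazan absorbance was read at 450 nm against a 650 nm reference and normalized to untreated control wells. Data are mean ± SE of three independent experiments in triplicate.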

Assay [7] deals with BV-2. The assay is described as follows: Inhibition of NO production in LPS-induced mouse BV2 microglia cells at 20 uM. A digest of the protocol: as §1

For the molecule `COc1cc(/C=C/C=O)ccc1O`, the Activity came to 0.43% in assay [1], 2.37% in assay [2], 10.6% in assay [3] and 0.28% in assay [4].

For the molecule `COc1cccc(/C=C/C(=O)c2ccccc2)c1O`, the Activity in the assay on BV-2 [5] was 17.62 µM; in assay [1], 7.94%; in assay [2] it was 5.4%; in assay [3] it was 11%; in assay [4], 6.09%; in the assay with BV-2 [7] it was 15.69 µM. The viability at 10 µM in assay [6] amounted to 58%.

Turning to `Oc1ccc(/C=C/c2cc(O)cc(O)c2)cc1`, the Activity in assay [1] came to 28.4%; in assay [2], 9.45%; in assay [3], 33.8%; in assay [4] it was 8.44%.

Turning to `COc1ccc(/C=C/C(=O)c2cc(F)c(F)c(F)c2)cc1O`, the Activity was 25.07 µM in the assay on BV-2 [5]; 3.25% in assay [1]; 1.99% in assay [2]; 5.29% in assay [3]; 2.71% in assay [4]; 22 µM with BV-2 [7]. In assay [6], the viability at 10 µM was 63%.

Regarding `COc1ccc(/C=C/C(=O)c2ccc3c(c2)OCO3)cc1OC`, the Activity was 25.69 µM in the assay on BV-2 [5]; 1.75% in assay [1]; 3.27% in assay [2]; 1.56% in assay [3]; 1.95% in assay [4]; 20.6 µM with BV-2 [7]. Also, the viability at 10 µM in assay [6] amounted to 61%.

As to `COc1cccc(/C=C/C(=O)c2ccc3c(c2)OCO3)c1O`, the Activity in the assay with BV-2 [5] was 22.62 µM; in assay [1], 18.6%; in assay [2], 13.9%; in assay [3], 22.2%; in assay [4] it was 14.9%; with BV-2 [7] it was 16.44 µM. The viability at 10 µM in assay [6] amounted to 56%.

For `COc1cc(/C=C/C(=O)c2cc(F)c(F)c(F)c2)ccc1O`, the Activity was determined as 19.82 µM with BV-2 [5]; 32% in assay [1]; 22.9% in assay [2]; 38% in assay [3]; 23.5% in assay [4]; 12.11 µM with BV-2 [7]. The viability at 10 µM in assay [6] was found to be 61%.

Consider `COc1cc(/C=C/C(=O)c2ccc(OC)c(F)c2)ccc1O`, for which the Activity with BV-2 [5] was 14.21 µM; in assay [1], 28.4%; in assay [2], 17.8%; in assay [3] it was 37.5%; in assay [4] it was 18.9%; with BV-2 [7], 6.23 µM. The viability at 10 µM in assay [6] stood at 79%.

For the molecule `COc1cc(/C=C/C(=O)c2ccc3c(c2)OCO3)ccc1O`, the Activity was 12.63 µM with BV-2 [5]; 14.1% in assay [1]; 7.9% in assay [2]; 25.1% in assay [3]; 12% in assay [4]; 11.32 µM in the assay with BV-2 [7]. The viability at 10 µM in assay [6] came to 79%.

As to `COc1ccc(C(=O)/C=C/c2cccc(OC)c2O)cc1F`, the Activity was found to be 19.55 µM in the assay with BV-2 [5]; 2.42% in assay [1]; 1.74% in assay [2]; 2.87% in assay [3]; 1.14% in assay [4]; 14.19 µM with BV-2 [7]. The viability at 10 µM in assay [6] turned out to be 75%.

Regarding `COc1ccc(/C=C/C(=O)c2ccccc2)cc1O`, the Activity was determined as 18.93 µM with BV-2 [5]; 2.05% in assay [1]; 1.26% in assay [2]; 5.38% in assay [3]; 1.46% in assay [4]; 16.04 µM in the assay with BV-2 [7]. In addition, the viability at 10 µM in assay [6] turned out to be 67%.

For `COc1ccc(/C=C/C(=O)c2ccc(OC)c(F)c2)cc1O`, the Activity with BV-2 [5] was 23.4 µM; in assay [1], 2.73%; in assay [2], 1.55%; in assay [3], 5.02%; in assay [4] it was 1.68%; in the assay on BV-2 [7] it was 19.98 µM. For the same molecule, the viability at 10 µM in assay [6] stood at 80%.

With `Cc1c(C)c2c(c(C)c1O)CCC(C)(C(=O)O)O2` (stereo not drawn), the Activity in assay [1] was found to be 62.4%; in assay [2] it was 12.1%; in assay [3], 78.2%; in assay [4], 30.2%.

On to `COc1ccc(/C=C/C(=O)c2ccc3c(c2)OCO3)cc1O`, for which the Activity worked out at 21.3 µM in the assay with BV-2 [5]; 9.63% in assay [1]; 8.75% in assay [2]; 11% in assay [3]; 9.14% in assay [4]; 12.44 µM in the assay on BV-2 [7]. Further, the viability at 10 µM in assay [6] is 69%.

Take `COc1cccc(/C=C/C(=O)c2cc(F)c(F)c(F)c2)c1O`: the Activity in the assay on BV-2 [5] was 18.05 µM; in assay [1], 5.5%; in assay [2], 3.08%; in assay [3], 6.81%; in assay [4] it was 3.28%; in the assay on BV-2 [7] it was 14.72 µM. In addition, in assay [6], the viability at 10 µM was 71%.

With `COc1cc(/C=C/C(=O)c2ccccc2)ccc1O`, the Activity in the assay with BV-2 [5] is 16.14 µM; in assay [1] it was 14.4%; in assay [2] it was 7.53%; in assay [3], 22.6%; in assay [4], 11.8%; in the assay with BV-2 [7], 13.16 µM. For the same molecule, the viability at 10 µM in assay [6] amounted to 62%.
